# Data taken from ChEMBL document CHEMBL1151732, “Synthesis and anticancer activity comparison of phenylalkyl isoselenocyanates with corresponding naturally occurring and synthetic isothiocyanates” (J Med Chem, 2008).
# Calls of active or inactive are those of the source. The rule behind the calls is not given here.
# Key:
# [1] = system: UACC-903; assay: Cytotoxicity against human UACC-903 cells after 24 hrs by MTS assay; conditions: UACC-903, 24 h
# [2] = system: UACC-903; assay: Cytotoxicity against human UACC-903 cells assessed as decrease in cell viability after 24 hrs by MTS assay relative to control; format: functional, cell-based; conditions: for IC50: UACC-903, 24 h
# Summary of the method: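 UACC 903 melanoma cells, 5×10^3 per well in DMEM with 10% FBS, were exposed after 24 h to DMSO or 5, 10 or 15 μM agent for 24 h. Viability was read by MTS tetrazolium reduction to formazan and expressed as percent of DMSO control, as the mean of three independent experiments with SEM.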
# [3] = system: UACC-903; assay: Antitumor activity in human UACC-903 cells xenografted in Harlan Sprague-Dawley athymic nude mouse assessed as reduction in tumor size at 2.5 uM, ip administered three times per week; format: functional; parameters: scale not given: the % may be the effect or the level left
# Summary of the method: (§1)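 UACC 903 xenografts: 5×10^6 cells s.c. in 0.2 ml DMEM/10% FBS at both flanks of 4–6-week-old female athymic nude mice. From day six, mice were randomized (5/group, 2 tumors each) and given 2.5 μmoles i.p. three times weekly (Mon/Wed/Fri), with DMSO vehicle controls. Tumor size (calipers, mm³) and body weight were measured thrice weekly.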
# [4] = system: HT-1080; assay: Cytotoxicity against human HT1080 cells after 24 hrs by MTS assay; conditions: HT-1080, 24 h
# [5] = system: Caco-2; assay: Cytotoxicity against human Caco-2 cells after 24 hrs by MTS assay; conditions: Caco-2, 24 h
# [6] = system: UACC-903; assay: Induction of apoptosis in human UACC-903 cells assessed as increase in caspase 7 activity after 24 hrs relative to control; format: functional, cell-based
# Summary of the method: (§2)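 Apoptosis was measured in UACC 903 cells seeded at 5×10^3 per well and treated 24 h with DMSO vehicle or increasing agent concentrations. Combined caspase-3/7 activity was read with the Apo-ONE homogeneous caspase-3/7 kit and reported as fold increase over vehicle-treated cells, averaged over three independent experiments with SEM.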
# [7] = system: MDA-MB-231; assay: Cytotoxicity against human MDA-MB-231 cells after 24 hrs by MTS assay; conditions: MDA-MB-231, 24 h
# [8] = system: UACC-903; assay: Antiproliferative activity against human UACC-903 cells assessed as BrdU incorporation after 24 hrs by ELISA relative to control; format: functional, cell-based
# Summary of the method: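 UACC 903 cells, 5×10^3 per well, treated 24 h with DMSO vehicle or increasing concentrations of test agents. Proliferating cells were measured by BrdU incorporation with a BrdU ELISA kit. Values are expressed as percent of DMSO-treated cells, as the mean of three independent experiments with SEM.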
# [9] = system: T98G; assay: Cytotoxicity against human T98G cells after 24 hrs by MTS assay
# [10] = system: UACC-903; assay: Antitumor activity in human UACC-903 cells xenografted in Harlan Sprague-Dawley athymic nude mouse assessed as reduction in tumor size at 0.76 uM, ip administered three times per week; format: functional
# Summary of the method: (§3)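 Female athymic nude mice aged 4–6 weeks received 5×10^6 UACC 903 cells s.c. in 0.2 ml DMEM/10% FBS above both rib cages. After six days they were randomized (5 mice/group, 2 tumors/mouse) and dosed i.p. with 0.76 μmoles (3 ppm selenium) Mon/Wed/Fri; controls received DMSO vehicle. Caliper tumor volume (mm³) and body weight were recorded thrice weekly.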
# [11] = system: UACC-903; assay: Induction of apoptosis in human UACC-903 cells assessed as increase in caspase 3 activity after 24 hrs relative to control; format: functional, cell-based
# Summary of the method: as §2
# [12] = system: PC-3; assay: Cytotoxicity against human PC-3 cells after 24 hrs by MTS assay; conditions: PC-3, 24 h
# [13] = system: Mus musculus; assay: Toxicity in human UACC-903 cells xenografted in Harlan Sprague-Dawley athymic nude mouse assessed as effect on body weight at 2.5 uM, ip administered three times per week; format: organism-based; conditions: in vivo
# Summary of the method: as §1
# [14] = system: Mus musculus; assay: Toxicity in human UACC-903 cells xenografted in Harlan Sprague-Dawley athymic nude mouse assessed as effect on body weight at 0.76 uM, ip administered three times per week; format: organism-based; conditions: in vivo
# Summary of the method: as §3
SMILES,IC50 [1] [µM],IC50 [2] [µM],Activity [3] [%],IC50 [4] [µM],IC50 [5] [µM],Activity [6],IC50 [7] [µM],Activity [8],IC50 [9] [µM],Activity [10],Activity [11],IC50 [12] [µM],Activity [13],Activity [2],Activity [14]
CC(=O)NC(CSC(=[Se])NCCCCc1ccccc1)C(=O)O (stereo not drawn),17,10,–,–,–,–,–,–,–,–,–,–,–,–,–
CC(=O)NC(CSC(=S)NCCCCc1ccccc1)C(=O)O (stereo not drawn),24,24,–,–,–,–,–,–,–,–,–,–,–,–,–
S=C=NCc1ccccc1 [BENZYL ISOTHIOCYANATE],15,–,40,> 50,15,Dose-dependent effect,42,Dose-dependent effect,> 100,inactive,Dose-dependent effect,> 50,Non-toxic,Dose-dependent effect,–
[Se]=C=NCc1ccccc1 [BENZYLISOSELENOCYANATE],16,–,–,13,13,Dose-dependent effect,29,Dose-dependent effect,43,–,Dose-dependent effect,24,–,Dose-dependent effect,Non-toxic
[Se]=C=NCCc1ccccc1 [PHENETHYLISOSELENOCYANATE],12,–,–,12,11,Dose-dependent effect,20,Dose-dependent effect,24,30%,Dose-dependent effect,16,–,Dose-dependent effect,Non-toxic
S=C=NCCc1ccccc1 [PHENETHYLISOTHIOCYANATE],12,–,40,15,14,Dose-dependent effect,38,Dose-dependent effect,> 100,inactive,Dose-dependent effect,24,Non-toxic,Dose-dependent effect,–
[Se]=C=NCCCCc1ccccc1 [PHENYLBUTYL ISOSELENOCYANATE],10,–,–,11,12,Dose-dependent effect,21,Dose-dependent effect,27,30%,Dose-dependent effect,19,–,Dose-dependent effect,Non-toxic
S=C=NCCCCc1ccccc1 [PHENYLBUTYL ISOTHIOCYANATE],16,–,40,15,27,Dose-dependent effect,27,Dose-dependent effect,35,inactive,Dose-dependent effect,24,Non-toxic,Dose-dependent effect,–
[Se]=C=NCCCCCCc1ccccc1 [PHENYLHEXYL ISOSELENOCYANATE],10,–,–,12,10,Dose-dependent effect,22,Dose-dependent effect,23,30%,Dose-dependent effect,14,–,Dose-dependent effect,Non-toxic
S=C=NCCCCCCc1ccccc1 [PHENYLHEXYL ISOTHIOCYANATE],15,–,40,29,49,Dose-dependent effect,24,Dose-dependent effect,26,inactive,Dose-dependent effect,17,Non-toxic,Dose-dependent effect,–
